From the array DNA melting data of Ke et al. (doi:10.1101/2024.01.08.574731)

How the values were obtained:
[1] = melting temperature; fluorescence melt of hairpins on a sequencing array, two-state fit, raised by 9.35 °C to match UV melts; conditions: sodium 0.088 M
Summary of the method: (§1)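 Melting temperature and folding enthalpy were obtained by bootstrapped two-state fitting. Fits used Cy3 fluorescence of library hairpins with annealed Cy3 and quencher oligos on a sequenced MiSeq flow cell, imaged in 50 mM Na-HEPES pH 8.0, 25 mM NaCl in 2.5 °C steps up to 60 °C and normalised to pre-quench Cy3 and control constructs. Four replicates were combined by inverse-variance weighting, and fitted temperatures were raised by 9.35 °C to match UV melts.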

[2] = folding enthalpy; higher = less favourable; fluorescence melt of hairpins on a sequencing array, two-state fit; conditions: sodium 0.088 M
Summary of the method: as §1

GTAGGGGGAAACCCCCAC ((.((((....)))).))
Tm [1]: 43.5 °C
folding enthalpy [2]: -12.6 kcal/mol

GTAGGGGGAAACCCCTGC (.(((((....))))).)
Tm [1]: 53.2 °C
folding enthalpy [2]: -21.9 kcal/mol

GTAGGGGGAAACTCCTGC (.(((.(....).))).)
Tm [1]: 35.5 °C
folding enthalpy [2]: -20 kcal/mol

GTAGTAACGAAAGTTTAC (((..(((....))))))
Tm [1]: 27.1 °C
folding enthalpy [2]: -9.07 kcal/mol

GTAGTACGAAAGTAATAC (((.(((....))).)))
Tm [1]: 43.2 °C
folding enthalpy [2]: -28.9 kcal/mol

GTAGTCGAAAGACAATAC ((((((....)))..)))
Tm [1]: 28.3 °C
folding enthalpy [2]: -15.2 kcal/mol

GTAGTCGAAAGACCTTAC ((((((....)))..)))
Tm [1]: 29.4 °C
folding enthalpy [2]: -14.1 kcal/mol

GTAGTCGAAAGACGCTAC ((((((....)))..)))
Tm [1]: 36.1 °C
folding enthalpy [2]: -14.2 kcal/mol

GTAGTCGAAAGACGTTAC ((((((....)))..)))
Tm [1]: 35 °C
folding enthalpy [2]: -12.2 kcal/mol

GTAGTCGCGAAAGCGTAC (((..(((....))))))
Tm [1]: 32.9 °C
folding enthalpy [2]: -8.28 kcal/mol

GTAGTCGGAAACGATTAC (((.(((....))).)))
Tm [1]: 44.1 °C
folding enthalpy [2]: -30.4 kcal/mol

GTAGTCGGAAACGATTGC (.(.(((....))).).)
Tm [1]: 31.2 °C
folding enthalpy [2]: -17.2 kcal/mol

GTAGTCGGAAACGGCTAC ((((.((....)).))))
Tm [1]: 54.6 °C
folding enthalpy [2]: -43.1 kcal/mol

GTAGTGCGAAAGCAGTAC (((.(((....))).)))
Tm [1]: 58.2 °C
folding enthalpy [2]: -31.2 kcal/mol

GTAGTGTCGAAAGACTAC (((..(((....))))))
Tm [1]: 33.3 °C
folding enthalpy [2]: -15.1 kcal/mol

GTAGTTGCGAAAGCATAC (((..(((....))))))
Tm [1]: 31.1 °C
folding enthalpy [2]: -10.9 kcal/mol

GTAGTTGGAAACAGTTAC (((..((....))..)))
Tm [1]: 28.7 °C
folding enthalpy [2]: -9.43 kcal/mol

GTAGTTGGAAACGACTAC (((((.(....).)))))
Tm [1]: 45.8 °C
folding enthalpy [2]: -26.4 kcal/mol

GTATAACGAAAGTTTTAC (((.(((....))).)))
Tm [1]: 34.7 °C
folding enthalpy [2]: -20.8 kcal/mol

GTATAATCGAAAGATTAC (((..(((....))))))
Tm [1]: 30 °C
folding enthalpy [2]: -10.9 kcal/mol

GTATACCGAAAGGTTAC (((.(((....))))))
Tm [1]: 40.1 °C
folding enthalpy [2]: -17.4 kcal/mol

GTATACGAAAGTAACTAC ((((((....)))..)))
Tm [1]: 26.4 °C
folding enthalpy [2]: -19.9 kcal/mol

GTATACGAAAGTAATAC ((((((....))).)))
Tm [1]: 35.5 °C
folding enthalpy [2]: -19.2 kcal/mol

GTATACGAAAGTATATAC ((((((....)))..)))
Tm [1]: 34.7 °C
folding enthalpy [2]: -14.4 kcal/mol

GTATACGAAAGTATTAC ((((((....))).)))
Tm [1]: 32.8 °C
folding enthalpy [2]: -13.9 kcal/mol

GTATACGGAAACGCATAC ((((.((....)).))))
Tm [1]: 37.3 °C
folding enthalpy [2]: -28.2 kcal/mol

GTATACGGAAACGTACAC ((.((((....)))).))
Tm [1]: 32.4 °C
folding enthalpy [2]: -18.6 kcal/mol

GTATACGGAAACGTGTAC (((.(((....))).)))
Tm [1]: 46.3 °C
folding enthalpy [2]: -35.3 kcal/mol

GTATAGGGAAACCCATAC ((((.((....)).))))
Tm [1]: 31.8 °C
folding enthalpy [2]: -16.1 kcal/mol

GTATAGGGAAACCTATGC (.(((((....))))).)
Tm [1]: 38 °C
folding enthalpy [2]: -22.2 kcal/mol

GTATATGGAAACATATAC (((((((....)))))))
Tm [1]: 47.9 °C
folding enthalpy [2]: -42 kcal/mol

GTATCCGAAAGGACTTAC ((((((....)))..)))
Tm [1]: 28.6 °C
folding enthalpy [2]: -11.4 kcal/mol

GTATCCGAAAGGAGTAC ((((((....))).)))
Tm [1]: 35.5 °C
folding enthalpy [2]: -19.1 kcal/mol

GTATCCGAAAGGATGTAC ((((((....)))..)))
Tm [1]: 36.7 °C
folding enthalpy [2]: -11.5 kcal/mol

GTATCCGAAAGGATTAC ((((((....))).)))
Tm [1]: 41 °C
folding enthalpy [2]: -13.7 kcal/mol

GTATCCGGAAACGGATGC (.(((((....))))).)
Tm [1]: 53 °C
folding enthalpy [2]: -28.3 kcal/mol

GTATCGGGAAACCAATAC ((((.((....)).))))
Tm [1]: 30.3 °C
folding enthalpy [2]: -24.6 kcal/mol

GTATGACGAAAGTCCTAC (((.(((....))).)))
Tm [1]: 38.9 °C
folding enthalpy [2]: -24.3 kcal/mol

GTATGACGAAAGTCTAC (((.(((....))))))
Tm [1]: 39 °C
folding enthalpy [2]: -16.9 kcal/mol

GTATGACGAAAGTCTTAC (((.(((....))).)))
Tm [1]: 47.2 °C
folding enthalpy [2]: -24.7 kcal/mol

GTATGAGCGAAAGCTTAC (((..(((....))))))
Tm [1]: 30.1 °C
folding enthalpy [2]: -9.43 kcal/mol

GTATGAGGAAACTCATAC (((((((....)))))))
Tm [1]: 54.6 °C
folding enthalpy [2]: -36.9 kcal/mol

GTATGCCCGAAAGGGTAC (((..(((....))))))
Tm [1]: 31.2 °C
folding enthalpy [2]: -8.06 kcal/mol

GTATGCCGAAAGGCCTAC (((.(((....))).)))
Tm [1]: 45.5 °C
folding enthalpy [2]: -12.1 kcal/mol

GTATGCGAAAGCAAATAC ((((((....)))..)))
Tm [1]: 37.7 °C
folding enthalpy [2]: -16.7 kcal/mol

GTATGCGAAAGCAACTAC ((((((....)))..)))
Tm [1]: 36.2 °C
folding enthalpy [2]: -11.6 kcal/mol

GTATGCGAAAGCAGTAC ((((((....))).)))
Tm [1]: 39.5 °C
folding enthalpy [2]: -17.7 kcal/mol

GTATGCGAAAGCATGTAC ((((((....)))..)))
Tm [1]: 38 °C
folding enthalpy [2]: -10.6 kcal/mol

GTATGGCCGAAAGGCTAC (((..(((....))))))
Tm [1]: 30 °C
folding enthalpy [2]: -7.75 kcal/mol

GTATGGCGAAAGCCCTAC (((.(((....))).)))
Tm [1]: 37.8 °C
folding enthalpy [2]: -18.4 kcal/mol

GTATGGCGAAAGCCTAC (((.(((....))))))
Tm [1]: 46.6 °C
folding enthalpy [2]: -13.2 kcal/mol

GTATGGCGAAAGCCTTAC (((.(((....))).)))
Tm [1]: 48.2 °C
folding enthalpy [2]: -22.8 kcal/mol

GTATGGGGAAACCCGTAC (((.(((....))).)))
Tm [1]: 49.1 °C
folding enthalpy [2]: -34.5 kcal/mol

GTATGGTCGAAAGACTAC (((..(((....))))))
Tm [1]: 27.9 °C
folding enthalpy [2]: -15.5 kcal/mol

GTATGTCCGAAAGGATAC (((..(((....))))))
Tm [1]: 26.8 °C
folding enthalpy [2]: -16.3 kcal/mol

GTATGTCGAAAGACCTAC (((.(((....))).)))
Tm [1]: 39.6 °C
folding enthalpy [2]: -19.2 kcal/mol

GTATGTGAAAACATAC ((((((....))))))
Tm [1]: 50.4 °C
folding enthalpy [2]: -36.2 kcal/mol

GTATGTGGAAACACATAC (((((((....)))))))
Tm [1]: 56 °C
folding enthalpy [2]: -42.4 kcal/mol

GTATTAGGAAACTAGTAC (((.(((....))).)))
Tm [1]: 29 °C
folding enthalpy [2]: -16.2 kcal/mol

GTATTCGAAAGAACTAC ((((((....))).)))
Tm [1]: 22.4 °C
folding enthalpy [2]: -9.16 kcal/mol

GTATTCGAAAGAATCTAC ((((((....)))..)))
Tm [1]: 33.3 °C
folding enthalpy [2]: -10.7 kcal/mol

GTATTCGGAAACGAATAC (((((((....)))))))
Tm [1]: 56.8 °C
folding enthalpy [2]: -48.2 kcal/mol

GTATTCTCGAAAGAGTAC (((..(((....))))))
Tm [1]: 22.9 °C
folding enthalpy [2]: -7.69 kcal/mol

GTATTGCCGAAAGGCTAC (((..(((....))))))
Tm [1]: 50 °C
folding enthalpy [2]: -3.24 kcal/mol

GTATTGCGAAAGCACTAC (((.(((....))).)))
Tm [1]: 39.4 °C
folding enthalpy [2]: -21.5 kcal/mol

GTATTGGCGAAAGCCTAC (((..(((....))))))
Tm [1]: 41.5 °C
folding enthalpy [2]: -3.67 kcal/mol

GTATTGTCGAAAGACTAC (((..(((....))))))
Tm [1]: 28.5 °C
folding enthalpy [2]: -11.4 kcal/mol

GTCAAAGCGAAAGCTGAC (((..(((....))))))
Tm [1]: 48.1 °C
folding enthalpy [2]: -21.2 kcal/mol
